Assay results taken from ChEMBL document CHEMBL2062418, “C3-heteroaroyl cannabinoids as photolabeling ligands for the CB2 cannabinoid receptor” (Bioorg Med Chem Lett, 2012).

Columns and labels:
Cannabinoid receptor 2 [1] = target: Cannabinoid receptor 2 (Homo sapiens, UniProt P34972); test: Displacement of [3H]CP-55,940 from human CB2 receptor expressed in HEK293 cells; type: cell-based
Summary of the method: (§1)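 Competition binding with [3H]CP-55,940 on rat brain membranes (CB1) or on membranes from HEK293 cells expressing mouse or human CB2. Screened first at two points in triplicate. Where that screen gave Ki below 1000 nM, Ki was taken from one 8-point experiment run in triplicate.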

Cannabinoid receptor 2 [2] = target: Cannabinoid receptor 2 (Mus musculus, UniProt P47936); test: Displacement of [3H]CP-55,940 from mouse CB2 receptor expressed in HEK293 cells; type: cell-based; summary of the method: as §1
Cannabinoid receptor 1 = Cannabinoid receptor 1 (Rattus norvegicus, UniProt P20272); test: Displacement of [3H]CP-55,940 from rat brain CB1 receptor; summary of the method: as §1
[3] = Selectivity ratio of Ki for rat CB1 receptor to Ki for mouse CB2 receptor
[4] = target: Cannabinoid receptor 2 (Mus musculus) (UniProt P47936); conditions: HEK293, 342 nM
Cannabinoid receptor 2 (Mus musculus), sequence (P47936 whole entry): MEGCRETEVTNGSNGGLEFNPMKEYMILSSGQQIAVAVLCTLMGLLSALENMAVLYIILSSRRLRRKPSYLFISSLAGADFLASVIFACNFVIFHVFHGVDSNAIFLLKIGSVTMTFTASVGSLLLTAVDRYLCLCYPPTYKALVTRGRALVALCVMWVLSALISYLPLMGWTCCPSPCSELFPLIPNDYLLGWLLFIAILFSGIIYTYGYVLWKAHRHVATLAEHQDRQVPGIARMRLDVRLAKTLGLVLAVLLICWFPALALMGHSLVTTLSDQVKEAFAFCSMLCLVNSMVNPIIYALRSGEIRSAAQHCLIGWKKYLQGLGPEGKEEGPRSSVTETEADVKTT

Cannabinoid receptor 2 (Mus musculus, UniProt P47936), sequence (P47936 whole entry): as above
Cannabinoid receptor 1, sequence (P20272 whole entry): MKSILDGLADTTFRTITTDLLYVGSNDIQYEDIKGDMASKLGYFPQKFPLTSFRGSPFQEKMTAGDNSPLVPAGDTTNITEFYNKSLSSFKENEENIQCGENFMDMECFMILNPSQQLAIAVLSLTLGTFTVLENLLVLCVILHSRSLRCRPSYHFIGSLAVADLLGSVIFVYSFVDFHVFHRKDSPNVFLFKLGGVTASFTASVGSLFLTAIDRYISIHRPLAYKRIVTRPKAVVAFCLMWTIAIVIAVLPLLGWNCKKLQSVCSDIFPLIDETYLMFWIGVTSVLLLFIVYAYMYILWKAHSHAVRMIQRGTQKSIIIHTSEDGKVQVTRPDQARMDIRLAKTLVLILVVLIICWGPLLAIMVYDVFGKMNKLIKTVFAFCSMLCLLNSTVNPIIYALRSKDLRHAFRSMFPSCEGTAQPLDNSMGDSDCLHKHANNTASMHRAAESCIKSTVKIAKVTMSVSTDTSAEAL
Cannabinoid receptor 2 (Homo sapiens, UniProt P34972), sequence (P34972 whole entry): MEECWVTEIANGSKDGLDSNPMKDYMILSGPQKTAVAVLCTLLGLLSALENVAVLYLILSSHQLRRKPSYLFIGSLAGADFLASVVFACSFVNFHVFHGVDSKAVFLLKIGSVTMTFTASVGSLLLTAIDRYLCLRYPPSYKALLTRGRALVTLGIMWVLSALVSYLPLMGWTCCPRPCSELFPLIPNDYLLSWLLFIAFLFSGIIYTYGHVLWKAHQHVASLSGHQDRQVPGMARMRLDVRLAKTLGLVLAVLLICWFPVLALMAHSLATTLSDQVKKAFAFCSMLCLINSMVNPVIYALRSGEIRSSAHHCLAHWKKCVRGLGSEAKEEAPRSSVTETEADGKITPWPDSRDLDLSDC

`CC1(C)Oc2cc(C(=O)c3cscn3)cc(O)c2[C@@H]2C[C@H](O)CC[C@H]21` showed a Ki (Cannabinoid receptor 2 [1]) of over 1000 nM, a Ki (Cannabinoid receptor 2 [2]) of over 1000 nM and a Ki (Cannabinoid receptor 1) of over 1000 nM.
`Cn1cc(C(=O)c2cc(O)c3c(c2)OC(C)(C)[C@@H]2CC[C@@H](O)C[C@@H]32)c2ccccc21` gave a Ki (Cannabinoid receptor 2 [1]) of 3010 nM, a Ki (Cannabinoid receptor 2 [2]) of 406 nM and a Ki (Cannabinoid receptor 1) of 3270 nM.
For `CC1(C)Oc2cc(C(=O)c3ccccc3)cc(O)c2[C@@H]2C[C@H](O)CC[C@H]21`, the Ki (Cannabinoid receptor 2 [1]) was 587 nM, the Ki (Cannabinoid receptor 2 [2]) was 247 nM and the Ki (Cannabinoid receptor 1) was 968 nM.
`CC1(C)Oc2cc(C(=O)c3cc4ccccc4s3)cc(O)c2[C@@H]2C[C@H](O)CC[C@H]21` gave a Ki (Cannabinoid receptor 2 [1]) of 113 nM, a Ki (Cannabinoid receptor 2 [2]) of 152 nM and a Ki (Cannabinoid receptor 1) of 157 nM.
For `CC1(C)Oc2cc(C(=O)c3ccsc3)cc(O)c2[C@@H]2C[C@H](O)CC[C@H]21`, the Ki (Cannabinoid receptor 2 [1]) was 1550 nM, the Ki (Cannabinoid receptor 2 [2]) was 525 nM and the Ki (Cannabinoid receptor 1) was 1040 nM.
For `CC1(C)Oc2cc(C(=O)c3ccncc3F)cc(O)c2[C@@H]2C[C@H](O)CC[C@H]21`, the Ki (Cannabinoid receptor 2 [2]) was over 1000 nM and the Ki (Cannabinoid receptor 1) was over 1000 nM.
Compound `CC1(C)Oc2cc(C(=O)c3cccnc3)cc(O)c2[C@@H]2C[C@H](O)CC[C@H]21` has a Ki (Cannabinoid receptor 2 [1]) of over 1000 nM, a Ki (Cannabinoid receptor 2 [2]) of over 1000 nM and a Ki (Cannabinoid receptor 1) of over 1000 nM.
Work on `CC1(C)Oc2cc(C(=O)c3cccs3)cc(O)c2[C@@H]2C[C@H](O)CC[C@H]21` yielded a Ki (Cannabinoid receptor 2 [2]) of over 1000 nM and a Ki (Cannabinoid receptor 1) of over 1000 nM.
`CC1(C)Oc2cc(C(=O)c3coc4ccccc34)cc(O)c2[C@@H]2C[C@H](O)CC[C@H]21` gave a Ratio Ki [3] of 17, a Ki (Cannabinoid receptor 2 [1]) of 118 nM and a Ki (Cannabinoid receptor 2 [2]) of 169 nM. The Ki (Cannabinoid receptor 1) was 2880 nM.
Compound `CC1(C)Oc2cc(C(=O)c3cccc(C(F)(F)F)c3)cc(O)c2[C@@H]2C[C@H](O)CC[C@H]21` has a Ki (Cannabinoid receptor 2 [1]) of 37.3 nM, a Ki (Cannabinoid receptor 2 [2]) of 45.8 nM and a Ki (Cannabinoid receptor 1) of 61.7 nM.
Work on `CC1(C)Oc2cc(C(=O)c3ccco3)cc(O)c2[C@@H]2C[C@H](O)CC[C@H]21` yielded a Ki (Cannabinoid receptor 2 [2]) of over 1000 nM and a Ki (Cannabinoid receptor 1) of over 1000 nM.
For `CC1(C)Oc2cc(C(=O)c3cccc(F)c3)cc(O)c2[C@@H]2C[C@H](O)CC[C@H]21`, the Ki (Cannabinoid receptor 2 [2]) was 370 nM and the Ki (Cannabinoid receptor 1) was 460 nM.
In the case of `CC1(C)Oc2cc(C(=O)c3ccncc3)cc(O)c2[C@@H]2C[C@H](O)CC[C@H]21`, the Ki (Cannabinoid receptor 2 [1]) is reported as over 1000 nM, the Ki (Cannabinoid receptor 2 [2]) is reported as over 1000 nM and the Ki (Cannabinoid receptor 1) is reported as over 1000 nM.
`CC1(C)Oc2cc(C(=O)c3cncs3)cc(O)c2[C@@H]2C[C@H](O)CC[C@H]21` gave a Ki (Cannabinoid receptor 2 [2]) of over 1000 nM and a Ki (Cannabinoid receptor 1) of over 1000 nM.
With `CC1(C)Oc2cc(C(=O)c3ccoc3)cc(O)c2[C@@H]2C[C@H](O)CC[C@H]21` the Ki (Cannabinoid receptor 2 [2]) was over 1000 nM and the Ki (Cannabinoid receptor 1) was over 1000 nM.
`CC1(C)Oc2cc(C(=O)c3c[nH]c4ccccc34)cc(O)c2[C@@H]2C[C@H](O)CC[C@H]21` gave a Ratio Ki [3] of 17, a Ki (Cannabinoid receptor 2 [1]) of 159 nM and a Ki (Cannabinoid receptor 2 [2]) of 60.4 nM. For the same compound, the Ki (Cannabinoid receptor 1) was 1050 nM.
Compound `CC1(C)Oc2cc(C(=O)c3csc4ccccc34)cc(O)c2[C@@H]2C[C@H](O)CC[C@H]21` has a Ratio Ki [3] of 37, a Ki (Cannabinoid receptor 2 [1]) of 125 nM and a Ki (Cannabinoid receptor 2 [2]) of 34.2 nM. The Ki (Cannabinoid receptor 1) was 1250 nM and the Bmax [4] was 67%.
`CC1(C)Oc2cc(C(=O)c3ccccn3)cc(O)c2[C@@H]2C[C@H](O)CC[C@H]21` showed a Ki (Cannabinoid receptor 2 [1]) of over 1000 nM, a Ki (Cannabinoid receptor 2 [2]) of over 1000 nM and a Ki (Cannabinoid receptor 1) of over 1000 nM.
`CC1(C)Oc2cc(C(=O)c3cc4ccccc4o3)cc(O)c2[C@@H]2C[C@H](O)CC[C@H]21` showed a Ki (Cannabinoid receptor 2 [1]) of 209 nM, a Ki (Cannabinoid receptor 2 [2]) of 163 nM and a Ki (Cannabinoid receptor 1) of 1360 nM.
